Measurements gathered from unrelated publications.
Protocols differ between the studies behind these lines. Converted amounts (≈) assume the structure as drawn.

SMILES	tested on	assay	system	setting	quantity	result
C#CCCCCCC(=O)NCc1c(O)c(=O)cc(C)n1C	Pseudomonas aeruginosa	microbial growth	PAO1	–	IC50	> 100 µM
Cc1c(Cl)c(=O)oc2cc(OCCCC[Se]C#N)ccc12	MIA PaCa-2	cell growth or viability, SRB	–	–	GI50	13 µM
N.N.[Cl][Pt][Cl]	SU-DHL-2	cell growth or viability, ATP luminescence	–	72 h	IC50	0.56 µM
N#C[Se]CCCCOc1ccc2c(-c3ccccc3)cc(=O)oc2c1	T47D	cell growth or viability, SRB	–	–	GI50	26 µM
C#CCCCCC(=O)NCc1cc(=O)c(O)c(CNC(=O)CCCCCC)n1C	Pseudomonas aeruginosa	microbial growth	PAO1	–	IC50	> 100 µM
NCC[C@H](O)C(=O)N[C@@H]1C[C@H](N)[C@@H](O[C@H]2O[C@H](CN)[C@@H](O)[C@H](O)[C@H]2O)[C@H](O)[C@H]1O[C@H]1O[C@H](CO)[C@@H](O)[C@H](N)[C@H]1O	Mycobacteroides abscessus	microbial growth, broth dilution	–	–	MIC90	3.4 µg/mL (≈ 5.81 µM)
O=[N+]([O-])c1ccc(NCCCCN=C=S)c2nonc12	T47D	cell growth or viability, MTT	–	24 h	IC50	2.8 µM
C[C@@H]1C[C@@H]([C@H](O)CC2CC(=O)NC(=O)C2)C(=O)[C@@H](C)C1	Pseudomonas aeruginosa	microbial growth, broth dilution	ATCC27 ATCC27853	–	MIC	16 µg/mL (≈ 56.9 µM)
C#CCCC1(CCC(=O)NCc2cc(=O)c(O)c(CNC(=O)CCCCCC)n2C)N=N1	Pseudomonas aeruginosa	microbial growth	PAO1	–	IC50	> 100 µM
NNC(=O)c1ccncc1	Mycobacteroides abscessus	microbial growth, broth dilution	–	–	MIC90	> 500 µg/mL
C[C@@H](N)[C@H](O)CCCCCCCC(=O)CCCCCCCCCCCCCC[C@@H](O[C@@H]1O[C@H](CO)[C@H](O)[C@H](O)[C@H]1O)[C@@H](C)N	Pseudomonas aeruginosa	microbial growth, resazurin	ATCC27853	50 µM	inhibition	99%
Cc1cc(=O)oc2cc(OCCCC[Se]C#N)ccc12	T47D	cell growth or viability, SRB	–	–	GI50	2.2 µM
O=c1c2ccccc2[se]n1-c1ccccc1	Zika virus	viral replication	–	48 h	IC50	7.4 µM
